Assay results gathered from unrelated publications.
Protocols differ between the studies behind these lines.
Target: Peripheral plasma membrane protein CASK (CASK, Homo sapiens, UniProt O14936)
One construct used (O14936 1-926): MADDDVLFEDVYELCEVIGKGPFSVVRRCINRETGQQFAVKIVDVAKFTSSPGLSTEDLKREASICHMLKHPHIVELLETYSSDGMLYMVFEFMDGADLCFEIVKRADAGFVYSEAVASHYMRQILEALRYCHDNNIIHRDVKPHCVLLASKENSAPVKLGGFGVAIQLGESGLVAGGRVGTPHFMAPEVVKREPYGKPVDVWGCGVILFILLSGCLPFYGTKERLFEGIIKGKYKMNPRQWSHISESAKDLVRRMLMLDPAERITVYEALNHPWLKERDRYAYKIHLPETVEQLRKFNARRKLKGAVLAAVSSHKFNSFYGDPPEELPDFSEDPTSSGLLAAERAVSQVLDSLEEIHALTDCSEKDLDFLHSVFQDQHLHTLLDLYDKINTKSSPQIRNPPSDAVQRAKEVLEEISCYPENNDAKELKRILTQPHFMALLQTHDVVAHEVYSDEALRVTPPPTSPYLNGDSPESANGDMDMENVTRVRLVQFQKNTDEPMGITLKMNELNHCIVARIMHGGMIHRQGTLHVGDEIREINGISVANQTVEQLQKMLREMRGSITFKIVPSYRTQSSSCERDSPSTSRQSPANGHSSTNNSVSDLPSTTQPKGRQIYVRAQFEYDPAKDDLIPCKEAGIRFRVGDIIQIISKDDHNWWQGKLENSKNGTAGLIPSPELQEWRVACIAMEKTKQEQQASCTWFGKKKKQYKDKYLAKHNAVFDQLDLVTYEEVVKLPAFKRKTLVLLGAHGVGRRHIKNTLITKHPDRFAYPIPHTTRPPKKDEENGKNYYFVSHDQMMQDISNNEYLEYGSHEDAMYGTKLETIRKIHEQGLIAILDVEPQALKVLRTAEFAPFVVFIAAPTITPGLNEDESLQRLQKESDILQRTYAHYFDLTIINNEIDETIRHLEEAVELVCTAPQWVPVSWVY

Structure (SMILES)	effect on	technique	tested at	remaining binding [%]
Cc1cnc(Nc2ccc(C(=O)N3CCC(N4CCCC4)CC3)cc2)nc1-c1cc2ccccc2s1	binding	competition with immobilised ligand	1 µM	100
N#CC1(c2ccccn2)CCN(Cc2cc(C(=O)N3CCCC3)c(=O)n3ccccc23)CC1	cell-free assay	competition with immobilised ligand	1 µM	100
Nc1ncc2c(n1)-c1c([nH]c3ccc(C#CC4CC4)cc13)CCCC2	binding	competition with immobilised ligand	1 µM	88
C=CC(=O)N1CCC(C(=O)NCC(=O)N2CCN(c3nc(-c4cnc(N)nc4C(F)F)nc(N4CCOCC4)n3)CC2)CC1	binding	competition with immobilised ligand	1 µM	69
CCCCN(CCCC)C(=O)CN1C[C@@H](c2cc(OC)c3c(c2)OCO3)[C@H](C(=O)O)[C@H]1CC(C)(C)CCC	cell-free assay	competition with immobilised ligand	1 µM	90.5
N[C@@H]1CCN(c2nccc(-c3cnn4ncccc34)n2)C1	binding	–	1 µM	100
CNC(=O)[C@@H]1CC[C@@H](n2c(-c3ccc4cnccc4c3)nc3ccc(C(=O)NCc4cccc(C(N)=O)c4)cc32)C1	binding	competition with immobilised ligand	1 µM	82
c1cncc(-c2cccc(Nc3nccc(NC4CCCCC4)n3)c2)c1	binding	competition with immobilised ligand	10 µM	76
O=C(NCC1CCOCC1)c1n[nH]cc1NC(=O)c1c(F)cccc1F	binding	competition with immobilised ligand	1 µM	61
O=C(c1ccc(Nc2ncc(Cl)c(-c3cc4ccccc4s3)n2)cc1)N1CCC(N2CCCC2)CC1	binding	competition with immobilised ligand	1 µM	74
CCN1CCN(Cc2ccc(C(=O)Nc3ccc(C)c(Oc4ccc5c(c4)CC(=O)N5)c3)cc2C(F)(F)F)CC1	binding	competition with immobilised ligand	1 µM	100
CN(C)c1nccc(-c2cnn3ncccc23)n1	binding	competition with immobilised ligand	1 µM	90
O=C(Nc1cccnn1)N1CCC(=Cc2cccc(Oc3ccc(C(F)(F)F)cn3)c2)CC1	cell-free assay	competition with immobilised ligand	1 µM	92
CN(CCCC(F)(F)F)c1nccc(-c2cnn3ncccc23)n1	binding	–	1 µM	100
CSc1cccnc1N1CCN(Cc2nc3ccccc3[nH]2)CC1	cell-free assay	competition with immobilised ligand	1 µM	100
C[C@@H]1CCN(c2nccc(-c3cnn4ncccc34)n2)C1	binding	–	1 µM	84
Cc1nc(C2CCN(C(=O)c3ccc(OC(F)(F)F)cc3N)CC2)c2ncc(N3CCN(C)CC3)cc2n1	cell-free assay	competition with immobilised ligand	1 µM	87
F[C@@H]1CCN(c2nccc(-c3cnn4ncccc34)n2)C1	binding	–	1 µM	100
Cn1nc(C(F)(F)F)cc1-c1cnc(N2CCc3cc(S(=O)(=O)Nc4c(F)cc(Cl)cc4F)cc(N4CCCC4=O)c32)nc1	cell-free assay	competition with immobilised ligand	1 µM	77
c1cnn2ncc(-c3ccnc(N4CCC45COC5)n3)c2c1	binding	–	1 µM	81
O=C(c1ccc(Nc2nccc(-c3cc4ccccc4s3)n2)cc1)N1CCC(N2CCCC2)CC1	binding	competition with immobilised ligand	1 µM	85
